Measured values from ChEMBL document CHEMBL1129074, “Inhibitors of human immunodeficiency virus type 1 derived from gp41 transmembrane protein: structure--activity studies” (J Med Chem, 1996).
Square brackets hold non-standard residues; d marks the D form. Peptide text beside a SMILES is read from it. Ahx = NCCCCCC(=O)O

Tests used:
MT4 [1] = test: Inhibitory potency of gp41 fragment against HIV-1 induced cytopathic effect in MT-4 cell assay at 80 uM; format: functional; conditions: Homo sapiens
MT4 [2] = test: Inhibitory potency of gp41 fragment against HIV-1 induced cytopathic effect in MT-4 cell assay at 40 uM; format: functional; conditions: Homo sapiens
MT4 [3] = test: Inhibitory potency of gp41 fragment against HIV-1 induced cytopathic effect in MT-4 cell assay at 6.4 uM; format: functional; conditions: Homo sapiens
MT4 [4] = test: (§1) Inhibitory potency of gp41 fragment against HIV-1 induced cytopathic effect in MT-4 cell assay at 20 uM; format: functional; conditions: Homo sapiens
In short: (§2)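 MT4 cells (exponential growth) at 5×10^5 cells/mL infected with HIV-1 IIIB (100× TCID50) for 1 h at 37 °C, diluted 6-fold, added to serially diluted peptide in RPMI 1640/FCS medium; mock-infected controls. After 5 days at 37 °C, 5% CO2, cells lysed with Nonidet-40 and DNA content read by propidium iodide. Inhibition = restoration of infected-cell growth relative to uninfected controls; cytotoxicity measured in parallel.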

MT4 [5] = test: Inhibitory potency of gp41 fragment against HIV-1 induced cytopathic effect in MT-4 cell assay at 200 uM; format: functional; conditions: Homo sapiens
MT4 [6] = test: Inhibitory potency of gp41 fragment against HIV-1 induced cytopathic effect in MT-4 cell assay at 16 uM; format: functional; conditions: Homo sapiens
MT4 [7] = test: Inhibitory potency of gp41 fragment against HIV-1 induced cytopathic effect in MT-4 cell assay; format: functional, cell-based; conditions: Homo sapiens
MT4 [8] = test: Inhibitory potency of gp41 fragment against HIV-1 induced cytopathic effect in MT-4 cell assay at 5 uM; format: functional; conditions: Homo sapiens
MT4 [9] = test: Inhibitory potency of gp41 fragment against HIV-1 induced cytopathic effect in MT-4 cell assay at 8 uM; format: functional; conditions: Homo sapiens
MT4 [10] = test: as §1; format: functional, Homo sapiens; conditions: Homo sapiens, MT4; in short: as §2

`CC[C@H](C)[C@H](NC(=O)[C@H](CCCN=C(N)N)NC(=O)[C@H](C)NC(=O)[C@H](CCC(N)=O)NC(=O)[C@H](CC(C)C)NC(=O)[C@H](CCC(N)=O)NC(=O)CCCCCNC(=O)CCCCCNC(=O)[C@@H](NC(=O)[C@@H](NC(=O)[C@H](CC(C)C)NC(=O)[C@H](CCC(N)=O)NC(=O)[C@H](CC(C)C)NC(=O)[C@H](CC(C)C)NC(=O)[C@H](Cc1c[nH]cn1)NC(=O)[C@H](CCC(N)=O)NC(C)=O)[C@@H](C)O)C(C)C)C(=O)N[C@@H](CC(C)C)C(=O)N[C@@H](C)C(=O)N[C@H](C(=O)N[C@@H](CCC(=O)O)C(=O)O)C(C)C` (HELM PEPTIDE1{[ac].Q.H.L.L.Q.L.T.V.[O=C(CCCCCN[*:1])[*:2]].[O=C(CCCCCN[*:1])[*:2]].Q.L.Q.A.R.I.L.A.V.E}$$$$V2.0) showed an inhibition at 80 µM (MT4 [1]) of 27%.

Compound `CC[C@H](C)[C@H](NC(=O)[C@H](CCCN=C(N)N)NC(=O)[C@H](C)NC(=O)[C@H](CCC(N)=O)NC(=O)[C@H](CC(C)C)NC(=O)[C@H](CCC(N)=O)NC(=O)[C@H](CCCCN)NC(=O)[C@@H](NC(=O)CNC(=O)[C@H](Cc1c[nH]c2ccccc12)NC(=O)[C@@H](NC(=O)[C@@H](NC(=O)[C@H](CC(C)C)NC(=O)[C@H](CCC(N)=O)NC(=O)CCCCCN)[C@@H](C)O)C(C)C)[C@@H](C)CC)C(=O)O` (HELM PEPTIDE1{[NCCCCCC(=O)[*:2]].Q.L.T.V.W.G.I.K.Q.L.Q.A.R.I}$$$$V2.0) has an inhibition at 40 µM (MT4 [2]) of 11%.

`CCCCCCCCCCCCC(N)C(=O)N[C@@H](CC(C)C)C(=O)N[C@@H](CCC(N)=O)C(=O)N[C@@H](CC(C)C)C(=O)N[C@H](C(=O)N[C@H](C(=O)N[C@@H](Cc1c[nH]c2ccccc12)C(=O)NCC(=O)N[C@H](C(=O)N[C@@H](CCCCN)C(=O)N[C@@H](CCC(N)=O)C(=O)N[C@@H](CC(C)C)C(=O)N[C@@H](CCC(N)=O)C(=O)N[C@@H](C)C(=O)N[C@@H](CCCN=C(N)N)C(=O)N[C@H](C(=O)O)[C@@H](C)CC)[C@@H](C)CC)C(C)C)[C@@H](C)O` (stereo partly drawn) (HELM PEPTIDE1{[CCCCCCCCCCCCC(N)C(=O)[*:2]].L.Q.L.T.V.W.G.I.K.Q.L.Q.A.R.I}$$$$V2.0) showed an inhibition at 6.4 µM (MT4 [3]) of 37%.

Work on `CC[C@H](C)[C@H](NC(=O)CNC(=O)[C@H](Cc1c[nH]c2ccccc12)NC(=O)[C@@H](NC(=O)[C@@H](NC(=O)[C@H](CC(C)C)NC(=O)[C@H](CCC(N)=O)NC(=O)[C@H](CC(C)C)NC(=O)[C@H](CC(C)C)NC(=O)[C@H](Cc1c[nH]cn1)NC(=O)[C@H](CCC(N)=O)NC(=O)[C@H](CCC(N)=O)NC(=O)[C@H](C)NC(=O)[C@H](CCC(=O)O)NC(=O)[C@@H](NC(=O)[C@H](C)NC(=O)[C@H](CCCN=C(N)N)NC(=O)[C@H](CC(C)C)NC(=O)[C@H](CC(C)C)NC(=O)[C@H](CC(N)=O)NC(=O)[C@H](CC(N)=O)NC(C)=O)[C@@H](C)CC)[C@@H](C)O)C(C)C)C(=O)N[C@@H](C)C(=O)N[C@@H](C)C(=O)N[C@@H](CC(C)C)C(=O)N[C@@H](CCC(N)=O)C(=O)N[C@@H](C)C(=O)N[C@@H](CCCN=C(N)N)C(=O)N[C@H](C(=O)N[C@@H](C)C(=O)N[C@@H](C)C(=O)N[C@H](C(=O)N[C@@H](CCC(=O)O)C(=O)N[C@@H](C)C(=O)N[C@@H](Cc1ccc(O)cc1)C(=O)N[C@@H](CC(C)C)C(=O)N[C@@H](C)C(=O)N[C@@H](C)C(=O)N[C@@H](CCC(N)=O)C(=O)O)C(C)C)[C@@H](C)CC` (Ac-NNLLRAIEAQQHLLQLTVWGIAALQARIAAVEAYLAAQ-OH) yielded an inhibition at 20 µM (MT4 [4]) of 22%.

For `CC[C@H](C)[C@H](NC(=O)CCCCCNC(=O)CCCCCNC(=O)CCCCCNC(=O)[C@H](CC(C)C)NC(=O)[C@H](CCC(N)=O)NC(=O)[C@H](CC(C)C)NC(=O)[C@H](CC(C)C)NC(=O)[C@H](Cc1c[nH]cn1)NC(=O)[C@H](CCC(N)=O)NC(C)=O)C(=O)N[C@@H](CCCCN)C(=O)N[C@@H](CCC(N)=O)C(=O)N[C@@H](CC(C)C)C(=O)N[C@@H](CCC(N)=O)C(=O)N[C@@H](C)C(=O)N[C@@H](CCCN=C(N)N)C(=O)N[C@H](C(=O)N[C@@H](CC(C)C)C(=O)N[C@@H](C)C(=O)N[C@H](C(=O)N[C@@H](CCC(=O)O)C(=O)O)C(C)C)[C@@H](C)CC` (Ac-QHLLQL[Ahx][Ahx][Ahx]IKQLQARILAVE-OH), the inhibition at 200 µM (MT4 [5]) was 0%.

`CC[C@H](C)[C@H](N)C(=O)N[C@@H](CCCCN)C(=O)N[C@@H](CCC(N)=O)C(=O)N[C@@H](CC(C)C)C(=O)N[C@@H](CCC(N)=O)C(=O)N[C@@H](C)C(=O)N[C@@H](CCCN=C(N)N)C(=O)N[C@H](C(=O)N[C@@H](CC(C)C)C(=O)N[C@@H](C)C(=O)N[C@H](C(=O)N[C@@H](CCC(=O)O)C(=O)N[C@@H](CCCN=C(N)N)C(=O)N[C@@H](Cc1ccc(O)cc1)C(=O)N[C@@H](CC(C)C)C(=O)N[C@@H](CCCCN)C(=O)N[C@@H](CC(=O)O)C(=O)N[C@@H](CCC(N)=O)C(=O)O)C(C)C)[C@@H](C)CC` (H-IKQLQARILAVERYLKDQ-OH) showed an inhibition at 200 µM (MT4 [5]) of 0%.

`CCCCCCCCCCCCC(N)C(=O)N[C@@H](CCC(N)=O)C(=O)N[C@@H](CC(C)C)C(=O)N[C@H](C(=O)N[C@H](C(=O)N[C@@H](Cc1c[nH]c2ccccc12)C(=O)NCC(=O)N[C@H](C(=O)N[C@@H](CCCCN)C(=O)N[C@@H](CCC(N)=O)C(=O)N[C@@H](CC(C)C)C(=O)N[C@@H](CCC(N)=O)C(=O)N[C@@H](C)C(=O)N[C@@H](CCCN=C(N)N)C(=O)N[C@H](C(=O)O)[C@@H](C)CC)[C@@H](C)CC)C(C)C)[C@@H](C)O` (stereo partly drawn) (HELM PEPTIDE1{[CCCCCCCCCCCCC(N)C(=O)[*:2]].Q.L.T.V.W.G.I.K.Q.L.Q.A.R.I}$$$$V2.0) was tested, and the inhibition at 16 µM (MT4 [6]) was 32% and the IC50 (MT4 [7]) was 8.9 µM.

`CCCCCCCCCCCCC(N)C(=O)N[C@@H](CCC(N)=O)C(=O)N[C@@H](Cc1c[nH]cn1)C(=O)N[C@@H](CC(C)C)C(=O)N[C@@H](CC(C)C)C(=O)N[C@@H](CCC(N)=O)C(=O)N[C@@H](CC(C)C)C(=O)N[C@H](C(=O)N[C@H](C(=O)N[C@@H](Cc1c[nH]c2ccccc12)C(=O)NCC(=O)N[C@H](C(=O)N[C@@H](CCCCN)C(=O)N[C@@H](CCC(N)=O)C(=O)N[C@@H](CC(C)C)C(=O)N[C@@H](CCC(N)=O)C(=O)N[C@@H](C)C(=O)N[C@@H](CCCN=C(N)N)C(=O)N[C@H](C(=O)N[C@@H](CC(C)C)C(=O)N[C@@H](C)C(=O)N[C@H](C(=O)N[C@@H](CCC(=O)O)C(=O)N[C@@H](CCCN=C(N)N)C(=O)N[C@@H](Cc1ccc(O)cc1)C(=O)N[C@@H](CC(C)C)C(=O)N[C@@H](CCCCN)C(=O)N[C@@H](CC(=O)O)C(=O)N[C@@H](CCC(N)=O)C(=O)O)C(C)C)[C@@H](C)CC)[C@@H](C)CC)C(C)C)[C@@H](C)O` (stereo partly drawn) (HELM PEPTIDE1{[CCCCCCCCCCCCC(N)C(=O)[*:2]].Q.H.L.L.Q.L.T.V.W.G.I.K.Q.L.Q.A.R.I.L.A.V.E.R.Y.L.K.D.Q}$$$$V2.0) was tested, and the inhibition at 5 µM (MT4 [8]) was 10%, the inhibition at 8 µM (MT4 [9]) was 15% and the inhibition at 20 µM (MT4 [10]) was 0%.

Work on `CC[C@H](C)[C@H](NC(=O)[C@H](CCCN=C(N)N)NC(=O)[C@H](C)NC(=O)[C@H](CCC(N)=O)NC(=O)[C@H](CC(C)C)NC(=O)[C@H](CCC(N)=O)NC(=O)[C@H](CCCCN)NC(=O)[C@@H](NC(=O)CNC(=O)[C@H](Cc1c[nH]c2ccccc12)NC(=O)[C@@H](NC(=O)[C@@H](NC(=O)[C@H](CC(C)C)NC(=O)[C@H](CCC(N)=O)NC(=O)[C@H](CC(C)C)NC(=O)CCCCCN)[C@@H](C)O)C(C)C)[C@@H](C)CC)C(=O)O` (HELM PEPTIDE1{[NCCCCCC(=O)[*:2]].L.Q.L.T.V.W.G.I.K.Q.L.Q.A.R.I}$$$$V2.0) yielded an inhibition at 40 µM (MT4 [2]) of 33%.

`CC[C@H](C)[C@H](NC(=O)CNC(=O)[C@H](Cc1c[nH]c2ccccc12)NC(=O)[C@@H](NC(=O)[C@@H](NC(=O)[C@H](CC(C)C)NC(=O)[C@H](CCC(N)=O)NC(=O)[C@H](CC(C)C)NC(=O)[C@H](CC(C)C)NC(=O)CNC(=O)CNC(=O)[C@H](CS)NC(C)=O)[C@@H](C)O)C(C)C)C(=O)N[C@@H](CCCCN)C(=O)N[C@@H](CCC(N)=O)C(=O)N[C@@H](CC(C)C)C(=O)N[C@@H](CCC(N)=O)C(=O)N[C@@H](C)C(=O)N[C@@H](CCCN=C(N)N)C(=O)N[C@H](C(=O)N[C@@H](CC(C)C)C(=O)O)[C@@H](C)CC` (Ac-CGGLLQLTVWGIKQLQARIL-OH) showed an inhibition at 20 µM (MT4 [4]) of 30%.
